# Measurements reported in ChEMBL document CHEMBL4261642, “Design, synthesis, and ex vivo evaluation of a selective inhibitor for retinaldehyde dehydrogenase enzymes” (Bioorg Med Chem, 2018).
# The source made the active and inactive calls. No cut-off for these calls is given here.
# Key:
# [1] = biological target: T1, Retinal dehydrogenase 2 (Gallus gallus) (UniProt O93344); experiment: Inhibition of N-terminal His6-tagged recombinant chick RALDH2 expressed in Escherichia coli BL21(DE3) cells at 250 nM using RAL as substrate assessed as enzyme recovery preincubated with compound and 250 uM NAD+ up to 80 mins and measured after 30 mins in presence of NAD+ by fluorescence assay; design: scale not given: the % may be the effect or the level left
# T1 sequence (whole entry): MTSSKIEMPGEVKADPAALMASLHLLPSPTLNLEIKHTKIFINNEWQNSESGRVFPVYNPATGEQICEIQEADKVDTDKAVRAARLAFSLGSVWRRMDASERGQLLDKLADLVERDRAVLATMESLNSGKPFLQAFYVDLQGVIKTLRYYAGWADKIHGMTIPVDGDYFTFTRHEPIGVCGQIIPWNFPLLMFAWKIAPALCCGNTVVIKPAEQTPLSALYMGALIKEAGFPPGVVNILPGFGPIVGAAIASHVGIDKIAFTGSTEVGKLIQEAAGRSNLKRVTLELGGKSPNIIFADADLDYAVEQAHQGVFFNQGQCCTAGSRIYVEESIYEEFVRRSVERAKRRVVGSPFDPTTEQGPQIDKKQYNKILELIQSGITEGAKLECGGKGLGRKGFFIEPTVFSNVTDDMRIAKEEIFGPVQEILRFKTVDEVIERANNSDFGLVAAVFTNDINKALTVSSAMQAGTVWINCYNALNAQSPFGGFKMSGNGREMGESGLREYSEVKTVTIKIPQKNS
# Outline: (§1)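 Chick RALDH2 (91 nM) pre-incubated with 250 nM inhibitor for 0–80 min at 37°C, alone or with 250 μM retinaldehyde or 250 μM NAD+. Reaction then started with the missing substrate and/or cofactor (250 μM retinaldehyde, 4 mM NAD), 30 min at 37°C. Fluorimetric NADH; % activity remaining. Triplicates.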
# Gallus gallus [2] = organism: Gallus gallus; experiment: (§2) Inhibition of N-terminal His6-tagged recombinant chick RALDH3 expressed in Escherichia coli BL21(DE3) cells at 250 nM using RAL as substrate assessed as Vmax preincubated for 20 mins followed by substrate addition and measured after 30 mins in presence of NADH by fluorescence assay (reference value: 107.3 +/- 15.97 pmol/microM/min)
# [3] = biological target: T1, Retinal dehydrogenase 2 (Gallus gallus); experiment: Inhibition of RALDH2 in living intact choroid isolated from normal chick eyes assessed as inhibition of ATRA synthesis after 24 hrs in presence of retinaldehyde and NAD+
# Retinal dehydrogenase 2 [4] = biological target: T2, Retinal dehydrogenase 2 (Gallus gallus, UniProt O93344); experiment: Inhibition of N-terminal His6-tagged recombinant chick RALDH2 expressed in Escherichia coli BL21(DE3) cells using RAL as substrate measured after 30 mins in presence of NADH by Morrison's plot analysis
# T2 sequence (O93344 whole entry): T1 sequence (whole entry)
# Outline: (§3)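 Ki obtained by fitting the Morrison tight-binding equation to the 20-min pre-incubation retinaldehyde/NADH fluorescence inhibition data. Inputs were enzyme concentration (RALDH1 0.358, RALDH2 0.091, RALDH3 0.355, hRALDH2 0.176 μM), substrate concentration and Km. Triplicates from 3–5 independent experiments.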
# [5] = biological target: T1, Retinal dehydrogenase 2 (Gallus gallus); experiment: Inhibition of N-terminal His6-tagged recombinant chick RALDH2 expressed in Escherichia coli BL21(DE3) cells at 250 nM using RAL as substrate assessed as remaining activity incubated up to 80 mins in presence of all-trans-retinaldehyde folowed by substrate addition and measured after 30 mins in presence of NAD+ by fluorescence assay; outline: as §1
# Gallus gallus [6] = organism: Gallus gallus; experiment: as §2, with “100” for “250”, “Km” for “Vmax”, “84.45” for “107.3”, “30.99 microM)” for “15.97 pmol/microM/min)”
# [7] = biological target: T1, Retinal dehydrogenase 2 (Gallus gallus); experiment: Inhibition of chick RALDH2 expressed in doxycycline-inducible HEK293 cells assessed as inhibition of ATRA synthesis at 1 uM after 24 hrs in presence of […]; format: cell-based
# Retinal dehydrogenase 2 [8] = biological target: T3, Retinal dehydrogenase 2 (Homo sapiens, UniProt O94788); experiment: Inhibition of N-terminal His6-tagged recombinant human RALDH2 using RAL as substrate preincubated for 20 mins followed by substrate addition and measured after 30 mins in presence of NADH by fluorescence assay
# T3 sequence (O94788 whole entry): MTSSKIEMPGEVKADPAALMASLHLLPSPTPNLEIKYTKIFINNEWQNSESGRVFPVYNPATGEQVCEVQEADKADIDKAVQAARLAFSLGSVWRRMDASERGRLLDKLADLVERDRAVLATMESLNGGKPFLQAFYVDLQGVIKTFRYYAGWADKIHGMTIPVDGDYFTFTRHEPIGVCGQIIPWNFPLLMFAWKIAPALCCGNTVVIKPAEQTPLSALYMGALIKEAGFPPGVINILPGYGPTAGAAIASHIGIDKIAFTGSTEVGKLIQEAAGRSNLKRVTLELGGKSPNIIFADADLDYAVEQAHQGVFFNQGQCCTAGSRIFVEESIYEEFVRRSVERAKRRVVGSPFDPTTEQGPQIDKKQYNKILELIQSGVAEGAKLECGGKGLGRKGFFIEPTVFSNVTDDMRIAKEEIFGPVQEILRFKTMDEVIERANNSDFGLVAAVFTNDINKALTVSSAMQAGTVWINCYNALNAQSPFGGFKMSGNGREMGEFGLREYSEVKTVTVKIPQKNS
# Outline: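 Purified His-tagged recombinant enzyme in dialysis buffer with 2 mM DTT. Amounts were chick RALDH1 2 μg (0.358 μM), chick RALDH2 0.5 μg (0.091 μM), chick RALDH3 2 μg (0.355 μM) and human RALDH2 1 μg (0.176 μM). Enzyme pre-incubated 20 min at 37°C with 0–10 μM inhibitor in DMSO. Reaction started with final 4 mM NAD+ in pyrophosphate pH 8.2 buffer plus 250 μM retinaldehyde, 30 min at 37°C. NADH read fluorimetrically (Ex/Em 540/590) against a standard curve. Triplicates, 3–5 experiments.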
# [9] = biological target: T1, Retinal dehydrogenase 2 (Gallus gallus); experiment: Inhibition of N-terminal His6-tagged recombinant chick RALDH2 expressed in Escherichia coli BL21(DE3) cells up to 500 nM using RAL as substrate assessed as rate of inactivation preincubated up to 40 mins followed by substrate addition and measured after 30 mins in presence of NADH by fluorescence assay
# Outline: (§4)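 Chick RALDH2 pre-incubated 10, 20 and 40 min with 0–500 nM inhibitor, then assayed with retinaldehyde/NAD+ by fluorimetric NADH. kobs taken from linear regression of log % activity remaining versus pre-incubation time. KI and kinact obtained by nonlinear regression of kobs versus inhibitor concentration.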
# [10] = biological target: T1, Retinal dehydrogenase 2 (Gallus gallus); experiment: Inhibition of N-terminal His6-tagged recombinant chick RALDH2 expressed in Escherichia coli BL21(DE3) cells up to 500 nM using RAL as substrate assessed as inactivation rate constant preincubated up to 40 mins followed by substrate addition and measured after 30 mins in presence of NADH by fluorescence assay; outline: as §4
# [11] = biological target: T1, Retinal dehydrogenase 2 (Gallus gallus); experiment: Inhibition of RALDH2 in choroidal cytosol fraction from 4 day recovering chick assessed as inhibition of ATRA synthesis at 0.1 to 6 uM pre-incubated for 20 mins followed by […] addition and measured after 30 mins by HPLC analysis
# Outline: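 Choroid cytosol fractions (100,000 × g supernatant) from 4-day recovering chick eyes pre-incubated 20 min at 37°C with 0.01–6 μM inhibitor or DMSO. Reaction started with 4 mM NAD+ and 25 μM all-trans-retinaldehyde, 30 min at 37°C. ATRA extracted and quantified by reverse-phase HPLC (350 nm, MS). Two experiments, n = 3–5 each.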
# Retinal dehydrogenase 2 [12] = biological target: T3, Retinal dehydrogenase 2; experiment: Inhibition of N-terminal His6-tagged recombinant human RALDH2 using RAL as substrate measured after 30 mins in presence of NADH by Morrison's plot analysis; outline: as §3
smiles,measurement,setting,value
CC1=C(/C=C/C(C)=C/C=C/C(C)=C/C(=O)C(Cl)Cl)C(C)(C)CCC1,Activity,[1],52 to 65%
same,Vmax,Gallus gallus [2],41.6 pmol/µM/min
same,inhibition,[3],inactive
same,Ki,Retinal dehydrogenase 2 [4],5.1 nM
same,inhibition,[5],Active
same,Km,Gallus gallus [6],52.7 µM
same,inhibition,[7],92%
same,IC50,Retinal dehydrogenase 2 [8],191 nM
same,kobs,[9],2.8e-05 to 0.012 min⁻¹
same,Kinact,[10],0.0159 min⁻¹
same,inhibition,[11],70 to 96%
same,Ki,Retinal dehydrogenase 2 [12],64.3 nM
